Measured values: ChEMBL document CHEMBL3769357, “Phosphoramidate protides of five flavones and their antiproliferative activity against HepG2 and L-O2 cell lines” (Eur J Med Chem, 2016)

Columns and labels:
[1] = system: HepG2; experiment: Antiproliferative activity against human HepG2 cells after 48 hrs by MTT assay; assay type: functional, cell-based; conditions: HepG2, 48 h
In short: (§1)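 After 48 h, MTT (5 mg/mL in PBS) added, 4 h at 37 °C, DMSO added, absorbance read at 570 nm. IC50 is the 50% growth-inhibition concentration, mean of three independent experiments.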

[2] = Cytotoxicity against human LO2 cells after 48 hrs by MTT assay; assay type: cell-based; conditions: L02, 48 h; in short: as §1
[3] = system: HepG2; experiment: Selectivity index, ratio of IC50 for human LO2 cells to human HepG2 cells
[4] = system: T-24; experiment: Induction of cell cycle arrest in human T24 cells assessed as accumulation at G2/M phase at 160 uM after 24 hrs by propidium iodide staining-based flow cytometry (reference value: 14.45%); assay type: functional
[5] = system: BGC-823; experiment: Induction of apoptosis in human BGC823 cells at 80 uM after 24 hrs by annexin V-FITC/propidium iodide staining-based flow cytometry (reference value: 1.5%); assay type: functional
[6] = system: LN-229; experiment: Induction of cell cycle arrest in human LNT229 cells assessed as accumulation at G2/M phase at 100 uM after 24 hrs by propidium iodide staining-based flow cytometry (reference value: 34%); assay type: functional
[7] = system: HepG2; experiment: Induction of cell cycle arrest in human HepG2 cells assessed as accumulation at G0/G1 phase at IC50 after 24 hrs by propidium iodide staining-based flow cytometry (reference value: 67.5%); assay type: functional
[8] = system: HepG2; experiment: Induction of cell cycle arrest in human HepG2 cells assessed as accumulation at S phase at IC50 after 24 hrs by propidium iodide staining-based flow cytometry (reference value: 16.1%); assay type: functional
[9] = system: HepG2; experiment: Induction of cell cycle arrest in human HepG2 cells assessed as accumulation at G2/M phase at IC50 after 24 hrs by propidium iodide staining-based flow cytometry (reference value: 16.4%); assay type: functional
[10] = system: HepG2; experiment: Induction of apoptosis in human HepG2 cells assessed as viable cells at IC50 after 4 hrs by annexin V-FITC/propidium iodide staining-based flow cytometry (reference value: 98.6%); assay type: functional
[11] = system: HepG2; experiment: Induction of apoptosis in human HepG2 cells assessed as viable cells at IC50 after 24 hrs by annexin V-FITC/propidium iodide staining-based flow cytometry (reference value: 90.5%); assay type: functional
[12] = system: HepG2; experiment: Induction of apoptosis in human HepG2 cells assessed as nectrotic cells at IC50 after 4 hrs by annexin V-FITC/propidium iodide staining-based flow cytometry (reference value: 0.46%); assay type: functional
[13] = system: HepG2; experiment: Induction of apoptosis in human HepG2 cells assessed as nectrotic cells at IC50 after 24 hrs by annexin V-FITC/propidium iodide staining-based flow cytometry (reference value: 6.70%); assay type: functional
[14] = system: HepG2; experiment: Induction of apoptosis in human HepG2 cells assessed as early apoptotic cells at IC50 after 4 hrs by annexin V-FITC/propidium iodide staining-based flow cytometry (reference value: 0.41%); assay type: functional
[15] = system: HepG2; experiment: Induction of apoptosis in human HepG2 cells assessed as late apoptotic cells at IC50 after 4 hrs by annexin V-FITC/propidium iodide staining-based flow cytometry (reference value: 0.53%); assay type: functional
[16] = system: HepG2; experiment: Induction of apoptosis in human HepG2 cells assessed as late apoptotic cells at IC50 after 24 hrs by annexin V-FITC/propidium iodide staining-based flow cytometry (reference value: 1.77%); assay type: functional
[17] = system: HepG2; experiment: Induction of apoptosis in human HepG2 cells assessed as early apoptotic cells at IC50 after 24 hrs by annexin V-FITC/propidium iodide staining-based flow cytometry (reference value: 0.41%)

Structure (SMILES) | IC50 [1] | IC50 [2] | Ratio IC50 [3] | Activity [4] | Activity [5] | Activity [6] | Activity [7] | Activity [8] | Activity [9] | Activity [10] | Activity [11] | Activity [12] | Activity [13] | Activity [14] | Activity [15] | Activity [16] | Activity [17]
O=c1cc(-c2ccc(O)cc2)oc2cc(O)cc(O)c12 [APIGENIN] | 70.2 µM | > 100 µM | >1.425 | 37.94% |  |  |  |  |  |  |  |  |  |  |  |  | 
O=c1c(-c2ccc(O)cc2)coc2cc(O)ccc12 [DAIDZEIN] | > 100 µM | > 100 µM |  |  | 32.5% |  |  |  |  |  |  |  |  |  |  |  | 
O=c1c(-c2ccc(O)cc2)coc2cc(O)cc(O)c12 [GENISTEIN] | > 100 µM | > 100 µM |  |  |  | 58% |  |  |  |  |  |  |  |  |  |  | 
COC(=O)[C@H](C)NP(=O)(Oc1ccccc1)Oc1cc(OC(C)=O)c2c(=O)cc(-c3ccc(OC(C)=O)cc3)oc2c1 (some centres undefined) | 9 µM | 22.2 µM | 2.467 |  |  |  | 11% | 16.4% | 72.6% | 89.02% | 85.42% | 3.58% | 9.88% | 0.45% | 6.95% | 3.4% | 1.31%
